Hits are enriched below; roughly 4.4% of the tested compounds scored in any of these assays.
MsrA act: bovine MsrA enzyme activators, primary screen, biochemical, absorbance, HTS; Methionine sulfoxide reductase A (Bos taurus); purified bovine MsrA, absorbance read-out; activation, % at 10.6 µM; 360,000 compounds, 0.3% hits; AID 602163, 2012; in the data active = activation above about 7.5%;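 note: 0% = vehicle and 100% = reference activator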
AHR act: AHR activators, primary screen, cell-based, luminescence, luciferase reporter, human; Aryl hydrocarbon receptor (Homo sapiens), P35869; AHR-responsive luciferase reporter cells; activation, % at 5 µM; 320,000 compounds, 2.5% hits; AID 2796, 2010; in the data active = activation above about 47%;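 note: 0% = vehicle wells and 100% = reference agonist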
MsrA inh: bovine MsrA enzyme inhibitors, primary screen, biochemical, absorbance, HTS | purified bovine MsrA, absorbance read-out | 360,000 compounds, 0.75% hits | Methionine sulfoxide reductase A (Bos taurus) | AID 651718, 2012 | inhibition, % at 15.5 µM; in the data active = inhibition above about 4.5%;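 note: 0% = vehicle wells with enzyme and 100% = reference inhibitor wells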
AI-2 QS mod: Vibrio harveyi AI-2 quorum sensing modulators, primary screen, JMH597 strain, luminescence/OD600 ratio | Vibrio harveyi JMH597 AI-2 luminescence/OD600 ratio, 9 h; stronger effect = lower value; strain lacks LuxN and CqsS sensors; 0 = neutral-control median | activity change, % at 7.5 µM | 300,000 compounds, 0.4% hits; in the data active = activity change below about -75%, passing the limit was not always enough;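 note: luminescence divided by OD600 gain over 9 h not by final OD600 alone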
HTR2A ag: mouse Htr2a agonists via beta-arrestin recruitment, primary screen, cell-based, luminescence. 5-hydroxytryptamine receptor 2A (Mus musculus), P35363. 360,000 compounds, 0.66% hits. AID 624169, 2012. CHO-K1 mHTR2A beta-arrestin complementation; percent of 30 µM serotonin response. activation, % at 7.6 µM;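 active = activation above a run cutoff, the mean activation of all tested compounds plus 3 SD, cut at about 14% in these data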;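 note: 0% = plate median of compound wells and 100% = 30 µM serotonin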
TbMetRS inhib: T. brucei MetRS inhibitors, primary screen, biochemical, luminescence; inhibition, % at 11.9 µM; 360,000 compounds, 0.4% hits; purified T. brucei MetRS, ATP depletion, Kinase-Glo luminescence; AID 624268, 2012; methionyl-tRNA synthetase (Trypanosoma brucei brucei);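 active = inhibition above a per-plate cutoff of the control wells' mean inhibition plus 3 SD, cut at about 5.5% in these data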;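 note: 0% = DMSO wells median and 100% = median of wells with control inhibitor compound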
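Test system: purified T. brucei MetRS enzyme. Also added: ATP, methionine and E. coli bulk tRNA substrates. Compound: 11.9 µM single point. Schedule: 15 min enzyme-compound preincubation, 2 h reaction, 10 min detection, 25 °C. Signal: luciferase luminescence of residual ATP, Kinase-Glo. Evaluation: percent inhibition versus plate control medians. Controls: DMSO wells, low control.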
AHR act confirm: AHR activators, confirmation, cell-based, luminescence, luciferase reporter, human; 2,300 compounds, 87% hits; human cells, AHR-responsive luciferase reporter; activation, % at 9 µM; shares compounds with AHR act; in the data active = activation above about 49%;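 note: HepG2 hepatoma cells carrying a DRE-driven firefly luciferase reporter; 0% = vehicle wells and 100% = reference agonist wells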
PXR act counter: human PXR activators, counter-screen for AHR activator project, cell-based, luciferase luminescence. AID 434939, 2010. activation, % at 11.6 µM. 2,300 compounds, 88% hits. cell-based PXR reporter. shares compounds with AHR act; in the data active = activation above about 11%;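 note: human hepatoma DPX-2 cells expressing full-length human PXR; 0% = DMSO and 100% = reference agonist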
Target sequence (O75469 whole entry, looked up): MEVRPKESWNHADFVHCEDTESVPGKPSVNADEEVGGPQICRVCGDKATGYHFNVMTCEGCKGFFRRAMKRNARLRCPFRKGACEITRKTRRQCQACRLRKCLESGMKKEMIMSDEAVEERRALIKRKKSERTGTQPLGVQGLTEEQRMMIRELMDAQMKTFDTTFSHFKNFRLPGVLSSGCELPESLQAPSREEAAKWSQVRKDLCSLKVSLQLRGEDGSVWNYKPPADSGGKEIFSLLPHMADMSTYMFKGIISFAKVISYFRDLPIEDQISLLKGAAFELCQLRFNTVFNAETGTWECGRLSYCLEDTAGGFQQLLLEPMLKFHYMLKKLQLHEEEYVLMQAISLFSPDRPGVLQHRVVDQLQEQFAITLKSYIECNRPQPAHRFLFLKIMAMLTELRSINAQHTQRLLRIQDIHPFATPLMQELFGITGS
* hit, by the source's call; x = not tested or not shown.

SMILES	MsrA act	AHR act	MsrA inh	AI-2 QS mod	HTR2A ag	TbMetRS inhib	AHR act confirm	PXR act counter
CC1(C)CC(=O)C=C(C#CC2(O)CCCCC2)C1	-0.6	x	-0.7	x	-0.5	-1.0	x	x
Cc1ccc(C(=O)Cn2c(C)cc(C)c(C#N)c2=O)cc1	-2.2	7.6	2.2	23.2	-1.4	0.1	x	x
COc1ccc(OC)c(CN2CCN(C(=O)[C@@H](NC(=O)c3cccc(C)c3)C(C)C)CC2)c1	-0.3	-0.9	0.3	x	-9.8	0.0	x	x
CCOC(=O)C1=CCN(S(=O)(=O)c2ccccc2Br)C1c1ccc(Cl)cc1 (stereo not drawn)	x	x	-0.2	x	x	x	x	x
CN(C)S(=O)(=O)Oc1ccccc1C(=O)Nc1ccc(F)cc1F	-4.9	124.3*	-0.9	4.8	-0.5	-0.4	92.8*	154.4*
COC(=O)N/N=C/c1c(C)c(C(=O)c2ccc(F)cc2)n2ccccc12	-5.3	85.8*	1.4	-1.3	-2.9	0.1	74.5*	93.9*
COc1ccc(C(=O)Nc2ccc(O)c3ccccc23)cc1	-1.7	38.6	1.0	24.4	-4.2	0.0	x	x
C[C@H](NS(=O)(=O)OCC(Cl)(Cl)Cl)C1CC1c1ccccc1 (stereo partly drawn)	-10.3	3.5	-0.4	10.2	13.9	-0.6	x	x
Cc1ccc2nc(C(Cl)(Cl)Cl)nc(N/N=C/c3ccncc3)c2c1	-7.7	92.5*	1.3	1.6	3.9	-0.5	109.7*	15.4*
CCN(CC(=O)Nc1ccc(NC(C)=O)cc1)C(=O)c1cccc(S(=O)(=O)N2CCc3ccccc3C2)c1	-0.4	1.5	0.4	1.7	-1.7	-0.2	x	x
N#C/C(=C/c1ccccc1)c1nn(CCO)c(N)c1C#N	-1.3	119.9*	1.1	21.1	-1.4	0.0	90.7*	x
O=C1CN(C(=O)CSc2nncs2)c2ccccc2N1	-2.3	-0.4	0.7	1.9	0.2	-0.4	x	x
O=C(N/N=C/c1cc2c(cc1Cl)OCO2)c1ccncc1	-4.1	86.8*	0.7	16.3	-6.4	-0.2	63.0*	8.7
COC(=O)Nc1nn(-c2ccc(Cl)cc2)c(=O)c(C#N)c1C	-6.2	96.2*	0.3	7.1	-0.7	0.4	28.7	14.2*
CCOC(=O)N/N=C/c1c(C)c(C(=O)c2ccc(F)cc2)n2ccccc12	-1.8	83.7*	0.0	17.4	-2.4	-0.7	104.4*	74.5*
NC(=O)c1ccc(NC(=O)COc2ccc(-n3cnnn3)cc2)cc1	-3.6	1.4	1.2	x	2.1	0.3	x	x
COc1ccc(-c2cc(-c3ccccc3O)[nH]n2)cc1	-1.4	26.0	-0.2	25.2	-2.9	-0.6	x	x
CCCC1=[N+](CC(=O)c2ccc(C)cc2)CCn2cccc21	-4.9	81.7*	1.9	20.6	-0.8	0.4	111.5*	21.9*
Cc1cccc(C(=O)NCCc2nnc(SCC(=O)Nc3cccc(C(=O)O)c3)n2C)c1	-7.7	x	-0.9	26.7	-1.8	-0.7	x	x
Cn1cccc1C(=O)C(=O)Nc1cccc(Cl)c1Cl	-12.2	92.4*	0.0	30.7	1.6	0.0	104.1*	10.5*
Cc1cc2nn(-c3ccc(Cl)cc3)nc2cc1N	-6.0	80.5*	1.0	49.0	1.1	-0.6	191.7*	23.7*
Cc1cccc(NS(=O)(=O)c2ccc(NC(=O)CN(c3cc([N+](=O)[O-])ccc3C)S(C)(=O)=O)cc2)c1	-11.7	18.9	0.8	10.0	-1.9	-1.3	x	x
CC(=O)c1c(C)[nH]c(C(=O)Nc2cc(C)ccc2C)c1C	-2.1	118.4*	-1.0	0.7	-2.5	0.8	92.6*	37.9*
CCCS(=O)(=O)Nc1cccc(-c2nc3cccnc3s2)c1	-9.5	91.3*	1.0	-4.0	4.2	-1.2	99.1*	39.5*
c1coc(C2Nc3ccccc3-c3nc4ccccc4n32)c1 (stereo not drawn)	-1.6	129.3*	1.9	19.3	-6.6	-0.5	49.4*	70.6*
SMILES	MsrA act	AHR act	MsrA inh	AI-2 QS mod	HTR2A ag	TbMetRS inhib	AHR act confirm	PXR act counter
COc1cc2ccccc2cc1C(=O)Nc1ccc(C)cc1	0.4	83.2*	0.8	-10.4	-3.0	-0.2	92.1*	x
CN1C(=O)/C(=C/c2ccccc2OCc2ccccc2F)NC1=S	-6.6	93.3*	-1.9	4.4	-6.5	-1.2	78.5*	85.0*
Cc1cc(=O)[nH]c(S/C=C/c2ccccc2)n1	-2.1	117.8*	-0.4	40.3	2.4	-1.5	101.8*	25.5*
Cc1cc(N)ccc1N=Nc1c(C)n(C)n(-c2ccccc2)c1=O	-9.9	87.4*	1.8	4.7	6.2	-1.2	118.8*	24.9*
COc1cccc(Nc2cc(C)c3ccccc3n2)c1	-3.6	17.0	2.0	3.6	-6.0	0.5	x	x
COc1ccc(N2CCN(Cc3cc(=O)oc4cc5c(cc34)CCCC5)CC2)cc1	-4.4	2.2	0.9	2.9	-6.7	-0.5	x	x
Nc1nc2ccccc2n1/N=C/c1ccc(Br)cc1	-5.4	87.9*	1.2	19.8	2.6	1.1	102.3*	18.9*
CCn1c(C)cc(/C=C2/NC(=O)N(c3ccccc3)C2=O)c1C	-8.2	27.4	1.6	14.0	-1.3	-0.6	x	x
CCc1ccc2[nH]c3nc(N/N=C/c4ccc(O)cc4O)nnc3c2c1	-1.4	83.3*	0.3	7.3	-11.5	-0.6	89.7*	x
CC(C)(C)S(=O)(=O)N1C[C@H]2C(=C(CCO)C[C@H]3C(=O)N(c4ccccc4)C(=O)[C@H]32)[C@@H]1CCO	x	x	1.2	x	x	x	x	x
Oc1oc(-c2ccccc2)nc1/C=N/c1nccs1	-8.4	100.4*	1.5	23.2	3.8	-0.6	77.8*	x
CC1Oc2ccccc2OC1(O)c1ccccn1 (stereo not drawn)	-1.1	-1.1	1.0	14.2	-2.8	-0.7	x	x
Oc1ccc2ccc3[nH]cnc3c2c1	-3.2	80.2*	0.0	-12.8	-9.4	0.7	37.2	21.8*
OCCNc1nc2nonc2nc1NCCO	-0.5	1.0	2.3	1.0	-1.2	-0.3	x	x
CCN(CC)c1nc(-c2ccccc2)nc2ccccc12	1.7	107.7*	-1.0	7.5	-7.6	-0.3	78.1*	91.5*
